# Source: the RNAGym collection of RNA variant scans (doi:10.1126/science.aae0568)
# Fewer inactive variants are shown than the library holds.
# B1: tRNA (parent)
# chain: GUUCCGUUGGCGUAAUGGUAACGCGUCUCCCUCCUAAGGAGAAGACUGCGGGUUCGAGUCCCGUACGGAACG
# Variants of: B1
# Test: yeast fitness relative to wild type (ratio to wild type); higher = fitter; tRNA-Arg(CCU), competitive growth, 37 C, YPD
# How it was run: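 The tRNA-Arg(CCU) gene variants were made by chemical synthesis with a 3% per-site mutation rate at 69 sites and inserted at the native genomic locus of Saccharomyces cerevisiae. After pooling, the strains were competed in YPD at 37°C for 24 hours in six parallel replicates. Gene amplicons from the start population and each end population were read by 100-nucleotide paired-end sequencing, and Darwinian fitness relative to wild type was taken from genotype frequency changes. Genotypes needed ≥ 100 starting reads, and estimates < 0.5 were set to 0.5.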
row,Variant,yeast fitness
1,C5U G17A A40U A42C C49A C66A,0.593
2,C5U U28A A69C,0.541
3,G6A A14U U64G,0.664
4,C5U G18A G44C,0.638
5,C5U U7C G68C,≤ 0.5
6,C5U G10A G12A U53A,≤ 0.5
7,C5U U47A,1.06
8,C5U G48A C55U A65C,0.556
9,G6A A21C C33G,≤ 0.5
10,C5U U32G A36U G68C,≤ 0.5
11,C5U G6A A40C C46A,0.578
12,G6A A36U C49G C62U,≤ 0.5
13,C5U C49U,0.953
14,C5U C49A,0.78
15,C5U G18C U26C C30U C31G A70C,≤ 0.5
16,C5U U28C C61U,0.705
17,C5U G18A G25C A69C,≤ 0.5
18,C5U U28C C46A C66G,0.534
19,C5U G39A A45C,0.76
20,C5U G52A G63C,≤ 0.5
21,C5U G44C G68C,0.697

row,Variant,yeast fitness
1,C5U U16A U47C,0.785
2,G6A A37C,0.824
3,G6A A36U A37G A40C C66U,≤ 0.5
4,G6A A15C A36C A42U A43G C55G C61U,≤ 0.5
5,C5U G6C,0.818
6,C5U G18A U28A G56A C61G,0.626
7,C5U U19C U28A C66U G68A,≤ 0.5
8,C5U G39A G48A A57U,0.565
9,C5U C49A C66U,0.551
10,C5U U47G G50C,0.575
11,C5U G10C A15G G67U,≤ 0.5
12,C5U G17C C27U A65G,≤ 0.5
13,G6A A37C A40G,≤ 0.5
14,C5U U32C C49G G68C,0.593
15,C5U G10C,0.629
16,C5U G10A,0.702
17,C5U U53G,0.617
18,C5U C46U U59G,0.538
19,C5U U35A A36G,0.673
20,C5U G39U,0.823
21,C5U G39A,0.938

row,Variant,yeast fitness
1,C5U U7A C62A A69G A70G,≤ 0.5
2,G6A A15G C46U C66U,0.77
3,C5U G38C G48C G52A,≤ 0.5
4,C5U U16A C33U C49A,≤ 0.5
5,C5U G9C G52C U54C A69C,≤ 0.5
6,C5U U13A C29G C31A G63C,0.533
7,C5U C61A G68A,≤ 0.5
8,C5U G50A C66U,0.637
9,C5U G50A C66A,≤ 0.5
10,G6A A20G C60G,≤ 0.5
11,C5U G25C A42U,0.639
12,C5U G17A C60A,≤ 0.5
13,C5U G48A A69C,0.758
14,C5U U35G U47A G48A A65U,0.557
15,C5U U19G A37G C66U A69U,0.547
16,C5U G41A G52C,≤ 0.5
17,C5U G41A G52A,≤ 0.5
18,G6A A15C C27A C61G A70U,0.579
19,C5U U16G U35A,≤ 0.5
20,C5U G12A A69C,0.724
21,G6A A15U U59A G68C,≤ 0.5

row,Variant,yeast fitness
1,C5U U35G A65U,0.576
2,C5U U35C A36G,0.801
3,C5U U16C C31A G67C,≤ 0.5
4,C5U G44A C55U,0.629
5,C5U U16G A40G A42U G52A,≤ 0.5
6,C5U U8C C30G C31G A65C,≤ 0.5
7,C5U U13C C24G U26C A37G G38U U54G C61G,≤ 0.5
8,C5U U26A C46G,0.717
9,C5U U13A C46A C62U C66U,≤ 0.5
10,C5U G9C A36G C60G A70G,≤ 0.5
11,G6A A15C C22U C33G C62A G63C,0.753
12,C5U G10A U16A A65G,≤ 0.5
13,C5U U16A G23A G25C,≤ 0.5
14,G6A A20G C31G C46U G67A,≤ 0.5
15,G6A A40C G41C G68C,≤ 0.5
16,G6A,0.965
17,C5U G48A G51C,≤ 0.5
18,C5U C49G A69U,0.629
19,C5U U7C C24A C61U,≤ 0.5
20,G6A A15G U54G C55U,≤ 0.5
21,C5U G12A A45C,0.782
